# Test results as given in ChEMBL document CHEMBL4020756, “Discovery of novel substituted benzo-anellated 4-benzylamino pyrrolopyrimidines as dual EGFR and VEGFR2 inhibitors” (Bioorg Med Chem Lett, 2017).
# Tests used:
# [1] = biological target: Epidermal growth factor receptor (Homo sapiens, UniProt P00533); assay: Inhibition of EGFR (unknown origin) using poly(Glu,Tyr)4:1 as substrate in presence of [gamma-33P]-ATP after 60 mins by scintillation counting analysis
# [2] = biological target: Vascular endothelial growth factor receptor 2 (Homo sapiens, UniProt P35968); assay: Inhibition of VEGFR2 (unknown origin) using poly(Glu,Tyr)4:1 as substrate in presence of [gamma-33P]-ATP after 60 mins by scintillation counting analysis
# Vascular endothelial growth factor receptor 2, sequence (P35968 whole entry): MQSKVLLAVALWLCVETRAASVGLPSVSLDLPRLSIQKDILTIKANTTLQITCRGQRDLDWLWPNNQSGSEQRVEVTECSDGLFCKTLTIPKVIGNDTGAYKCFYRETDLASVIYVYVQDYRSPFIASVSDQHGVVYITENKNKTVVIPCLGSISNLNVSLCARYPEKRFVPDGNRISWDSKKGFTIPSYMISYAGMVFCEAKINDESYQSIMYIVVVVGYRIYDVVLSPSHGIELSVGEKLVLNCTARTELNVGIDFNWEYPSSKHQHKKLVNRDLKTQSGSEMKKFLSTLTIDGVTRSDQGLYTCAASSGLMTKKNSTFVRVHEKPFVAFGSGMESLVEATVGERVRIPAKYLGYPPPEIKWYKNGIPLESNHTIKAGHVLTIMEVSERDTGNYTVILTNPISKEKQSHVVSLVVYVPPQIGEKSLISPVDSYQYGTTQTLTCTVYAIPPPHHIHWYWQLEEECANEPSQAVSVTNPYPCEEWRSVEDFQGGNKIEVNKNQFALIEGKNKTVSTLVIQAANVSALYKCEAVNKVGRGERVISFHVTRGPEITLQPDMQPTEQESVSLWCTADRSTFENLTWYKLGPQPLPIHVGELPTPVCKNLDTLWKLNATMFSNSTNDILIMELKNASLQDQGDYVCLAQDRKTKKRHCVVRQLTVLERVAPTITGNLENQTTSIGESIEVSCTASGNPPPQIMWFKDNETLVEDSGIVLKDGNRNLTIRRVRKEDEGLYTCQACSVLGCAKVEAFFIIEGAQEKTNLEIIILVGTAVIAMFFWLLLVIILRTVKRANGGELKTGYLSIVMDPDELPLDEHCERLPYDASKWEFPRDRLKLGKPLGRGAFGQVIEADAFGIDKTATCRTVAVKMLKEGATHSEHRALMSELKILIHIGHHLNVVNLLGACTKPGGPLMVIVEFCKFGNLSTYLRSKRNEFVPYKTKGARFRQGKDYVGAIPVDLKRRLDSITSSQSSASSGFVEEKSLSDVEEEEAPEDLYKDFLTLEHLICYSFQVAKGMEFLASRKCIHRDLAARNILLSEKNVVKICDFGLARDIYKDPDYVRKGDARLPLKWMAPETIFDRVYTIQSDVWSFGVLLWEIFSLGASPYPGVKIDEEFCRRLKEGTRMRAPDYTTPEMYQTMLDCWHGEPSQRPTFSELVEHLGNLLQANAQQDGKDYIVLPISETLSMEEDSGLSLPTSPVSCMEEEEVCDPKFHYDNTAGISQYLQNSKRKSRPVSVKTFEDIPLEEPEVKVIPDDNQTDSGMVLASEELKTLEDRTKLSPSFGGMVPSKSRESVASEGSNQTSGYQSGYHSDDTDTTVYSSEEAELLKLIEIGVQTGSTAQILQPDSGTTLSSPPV
# Procedure, shortened: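 Radiometric ATP-competition assay at 30 °C for 60 min. Kinase was 20 ng/50 µL with Poly(Glu,Tyr)4:1 substrate at 125 ng/50 µL. Buffer was 70 mM HEPES-NaOH pH 7.5 with 3 mM MgCl2, 3 mM MnCl2, 3 µM orthovanadate, 1.2 mM DTT, 50 µg/mL PEG20000 and 15 µM [γ-33P]-ATP. The stop was 2% phosphoric acid, and 33Pi incorporation was counted by scintillation. Ten concentrations from 3 nM to 100 µM gave IC50.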
# HOP-92 = assay: Growth inhibition of human HOP92 cells at 10 uM after 48 hrs by sulforhodamine assay relative to control; format: functional; settings: HOP-92, 48 h, read-out: GI
# Procedure, shortened: (§1)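 Tested at a single 10 µM concentration in the NCI tumour cell panel screen. Growth inhibition was read by sulforhodamine B staining.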
# NCI-H460 = assay: Growth inhibition of human NCI-H460 cells at 10 uM after 48 hrs by sulforhodamine assay relative to control; format: functional; settings: NCI-H460, 48 h, read-out: GI; procedure, shortened: as §1
# Hs-578T = assay: Growth inhibition of human Hs578T cells at 10 uM after 48 hrs by sulforhodamine assay relative to control; format: functional; settings: read-out: GI; procedure, shortened: as §1
# BT-549 = assay: Growth inhibition of human BT549 cells at 10 uM after 48 hrs by sulforhodamine assay relative to control; format: functional; settings: BT-549, 48 h, read-out: GI; procedure, shortened: as §1
# HOP-62 = assay: Growth inhibition of human HOP62 cells at 10 uM after 48 hrs by sulforhodamine assay relative to control; format: functional; settings: HOP-62, 48 h, read-out: GI; procedure, shortened: as §1
# MDA-MB-468 = assay: Growth inhibition of human MDA-MB-468 cells at 10 uM after 48 hrs by sulforhodamine assay relative to control; format: functional; settings: MDA-MB-468, 48 h, read-out: GI; procedure, shortened: as §1
# MDA-MB-231 = assay: Growth inhibition of human MDA-MB-231 cells at 10 uM after 48 hrs by sulforhodamine assay relative to control; format: functional; settings: MDA-MB-231, 48 h, read-out: GI; procedure, shortened: as §1
# [3] = biological target: Casein kinase I isoform alpha (Homo sapiens, UniProt P48729); assay: Inhibition of CK1 alpha (unknown origin)
# Procedure, shortened: (§2)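 ATP-competition kinase assay run at several inhibitor concentrations. Reduced phosphorylation of the kinase substrate was measured by scintillation counting, and IC50 values were derived.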
# [4] = biological target: Mitogen-activated protein kinase kinase kinase 2 (Homo sapiens, UniProt Q9Y2U5); assay: Inhibition of MEKK2 (unknown origin); procedure, shortened: as §2
# [5] = biological target: Death-associated protein kinase 1 (Homo sapiens, UniProt P53355); assay: Inhibition of DAPK1 (unknown origin); procedure, shortened: as §2
# [6] = Solubility of the compound in pH 7.5 HEPES-NaOH buffer at > 100 uM; format: physicochemical
# [7] = biological target: Interleukin-1 receptor-associated kinase 1 (Homo sapiens, UniProt P51617); assay: Inhibition of IRAK (unknown origin); procedure, shortened: as §2
# [8] = biological target: Serine/threonine-protein kinase MARK1 (Homo sapiens, UniProt Q9P0L2); assay: Inhibition of MARK1 (unknown origin); procedure, shortened: as §2
# Serine/threonine-protein kinase MARK1, sequence (Q9P0L2 whole entry): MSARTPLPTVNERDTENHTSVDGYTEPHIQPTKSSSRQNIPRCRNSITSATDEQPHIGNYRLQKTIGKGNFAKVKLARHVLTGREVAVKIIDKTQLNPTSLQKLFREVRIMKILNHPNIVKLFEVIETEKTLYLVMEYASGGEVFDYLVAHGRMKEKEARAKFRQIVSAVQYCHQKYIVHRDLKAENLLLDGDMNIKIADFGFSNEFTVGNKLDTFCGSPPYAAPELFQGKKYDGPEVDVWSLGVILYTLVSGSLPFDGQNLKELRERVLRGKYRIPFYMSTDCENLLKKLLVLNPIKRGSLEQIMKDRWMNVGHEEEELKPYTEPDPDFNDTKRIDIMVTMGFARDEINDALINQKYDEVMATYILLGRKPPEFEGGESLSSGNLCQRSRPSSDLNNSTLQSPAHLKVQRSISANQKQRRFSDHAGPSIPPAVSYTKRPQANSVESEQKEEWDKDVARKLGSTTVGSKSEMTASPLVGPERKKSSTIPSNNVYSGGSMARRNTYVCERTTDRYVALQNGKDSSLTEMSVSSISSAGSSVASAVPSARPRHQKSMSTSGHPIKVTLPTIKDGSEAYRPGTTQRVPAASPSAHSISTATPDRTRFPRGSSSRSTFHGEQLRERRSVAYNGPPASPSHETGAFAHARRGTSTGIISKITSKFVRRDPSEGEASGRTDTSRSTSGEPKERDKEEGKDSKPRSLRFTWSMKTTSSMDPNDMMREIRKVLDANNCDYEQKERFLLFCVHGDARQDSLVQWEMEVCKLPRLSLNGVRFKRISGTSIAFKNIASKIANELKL
# [9] = biological target: Activin receptor type-1-like (Homo sapiens, UniProt P37023); assay: Inhibition of ALK1 (unknown origin); procedure, shortened: as §2
# Wee1-like protein kinase = Wee1-like protein kinase (Homo sapiens, UniProt P30291); assay: Inhibition of Wee1 (unknown origin); procedure, shortened: as §2
# [10] = biological target: Mitogen-activated protein kinase kinase kinase 21 (Homo sapiens, UniProt Q5TCX8); assay: Inhibition of MLK4 (unknown origin); procedure, shortened: as §2
# [11] = biological target: Tyrosine-protein kinase ABL1 (Homo sapiens, UniProt P00519); assay: Inhibition of c-Abl (unknown origin); procedure, shortened: as §2
# Tyrosine-protein kinase ABL1, sequence (P00519 whole entry): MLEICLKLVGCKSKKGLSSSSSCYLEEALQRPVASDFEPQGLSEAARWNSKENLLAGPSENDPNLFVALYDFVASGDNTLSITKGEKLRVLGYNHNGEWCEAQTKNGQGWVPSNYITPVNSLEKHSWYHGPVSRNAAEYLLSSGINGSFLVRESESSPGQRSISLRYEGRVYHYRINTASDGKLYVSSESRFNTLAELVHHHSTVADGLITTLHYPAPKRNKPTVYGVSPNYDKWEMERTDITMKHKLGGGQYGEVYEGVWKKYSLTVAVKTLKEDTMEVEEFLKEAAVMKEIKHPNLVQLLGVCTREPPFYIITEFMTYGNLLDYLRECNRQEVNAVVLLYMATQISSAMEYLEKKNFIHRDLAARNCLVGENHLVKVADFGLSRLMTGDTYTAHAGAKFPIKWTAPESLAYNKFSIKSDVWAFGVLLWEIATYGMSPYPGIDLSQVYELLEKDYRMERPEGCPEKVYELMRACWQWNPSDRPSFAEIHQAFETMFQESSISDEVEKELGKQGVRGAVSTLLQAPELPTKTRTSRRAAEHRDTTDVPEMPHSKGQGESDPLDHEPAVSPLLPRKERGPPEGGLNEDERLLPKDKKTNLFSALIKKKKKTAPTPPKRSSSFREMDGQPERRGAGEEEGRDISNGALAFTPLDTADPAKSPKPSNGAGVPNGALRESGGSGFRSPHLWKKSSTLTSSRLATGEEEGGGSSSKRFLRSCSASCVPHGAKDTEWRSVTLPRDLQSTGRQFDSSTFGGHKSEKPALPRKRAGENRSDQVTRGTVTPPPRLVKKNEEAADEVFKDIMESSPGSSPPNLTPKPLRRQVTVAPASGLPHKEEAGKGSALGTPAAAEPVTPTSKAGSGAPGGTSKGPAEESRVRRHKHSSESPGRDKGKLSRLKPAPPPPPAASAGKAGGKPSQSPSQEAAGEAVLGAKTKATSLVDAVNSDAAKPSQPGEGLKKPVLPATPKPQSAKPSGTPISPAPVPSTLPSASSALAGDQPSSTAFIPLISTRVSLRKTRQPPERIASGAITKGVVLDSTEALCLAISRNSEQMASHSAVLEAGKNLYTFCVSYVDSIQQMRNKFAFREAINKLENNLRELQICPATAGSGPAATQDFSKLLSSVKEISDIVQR
# [12] = biological target: Dual specificity mitogen-activated protein kinase kinase 1 (Homo sapiens, UniProt Q02750); assay: Inhibition of MEK1 (unknown origin); procedure, shortened: as §2
# Myotonin-protein kinase = Myotonin-protein kinase (Homo sapiens, UniProt Q09013); assay: Inhibition of DMPK (unknown origin); procedure, shortened: as §2
# Myotonin-protein kinase, sequence (Q09013 whole entry): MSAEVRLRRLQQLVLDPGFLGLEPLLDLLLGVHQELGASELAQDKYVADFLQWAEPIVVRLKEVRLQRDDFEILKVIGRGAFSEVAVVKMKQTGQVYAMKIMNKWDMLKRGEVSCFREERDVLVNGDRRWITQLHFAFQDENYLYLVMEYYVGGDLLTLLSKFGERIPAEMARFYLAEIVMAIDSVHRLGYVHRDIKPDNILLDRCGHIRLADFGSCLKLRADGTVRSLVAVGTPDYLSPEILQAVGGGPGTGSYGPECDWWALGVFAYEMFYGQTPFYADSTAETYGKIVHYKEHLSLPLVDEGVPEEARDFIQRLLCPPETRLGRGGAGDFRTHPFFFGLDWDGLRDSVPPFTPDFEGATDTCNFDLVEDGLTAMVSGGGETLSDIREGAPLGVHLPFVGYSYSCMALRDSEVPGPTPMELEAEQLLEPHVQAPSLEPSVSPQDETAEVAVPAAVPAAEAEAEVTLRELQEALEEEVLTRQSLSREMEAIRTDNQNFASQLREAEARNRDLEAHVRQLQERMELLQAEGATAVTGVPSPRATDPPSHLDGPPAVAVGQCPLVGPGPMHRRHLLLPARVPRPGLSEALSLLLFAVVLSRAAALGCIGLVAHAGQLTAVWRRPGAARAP
# [13] = biological target: Tyrosine-protein kinase JAK2 (Homo sapiens, UniProt O60674); assay: Inhibition of JAK2 (unknown origin); procedure, shortened: as §2
# [14] = biological target: Protein kinase C alpha type (Homo sapiens, UniProt P17252); assay: Inhibition of PKC alpha (unknown origin); procedure, shortened: as §2
# Epidermal growth factor receptor, sequence (P00533 whole entry): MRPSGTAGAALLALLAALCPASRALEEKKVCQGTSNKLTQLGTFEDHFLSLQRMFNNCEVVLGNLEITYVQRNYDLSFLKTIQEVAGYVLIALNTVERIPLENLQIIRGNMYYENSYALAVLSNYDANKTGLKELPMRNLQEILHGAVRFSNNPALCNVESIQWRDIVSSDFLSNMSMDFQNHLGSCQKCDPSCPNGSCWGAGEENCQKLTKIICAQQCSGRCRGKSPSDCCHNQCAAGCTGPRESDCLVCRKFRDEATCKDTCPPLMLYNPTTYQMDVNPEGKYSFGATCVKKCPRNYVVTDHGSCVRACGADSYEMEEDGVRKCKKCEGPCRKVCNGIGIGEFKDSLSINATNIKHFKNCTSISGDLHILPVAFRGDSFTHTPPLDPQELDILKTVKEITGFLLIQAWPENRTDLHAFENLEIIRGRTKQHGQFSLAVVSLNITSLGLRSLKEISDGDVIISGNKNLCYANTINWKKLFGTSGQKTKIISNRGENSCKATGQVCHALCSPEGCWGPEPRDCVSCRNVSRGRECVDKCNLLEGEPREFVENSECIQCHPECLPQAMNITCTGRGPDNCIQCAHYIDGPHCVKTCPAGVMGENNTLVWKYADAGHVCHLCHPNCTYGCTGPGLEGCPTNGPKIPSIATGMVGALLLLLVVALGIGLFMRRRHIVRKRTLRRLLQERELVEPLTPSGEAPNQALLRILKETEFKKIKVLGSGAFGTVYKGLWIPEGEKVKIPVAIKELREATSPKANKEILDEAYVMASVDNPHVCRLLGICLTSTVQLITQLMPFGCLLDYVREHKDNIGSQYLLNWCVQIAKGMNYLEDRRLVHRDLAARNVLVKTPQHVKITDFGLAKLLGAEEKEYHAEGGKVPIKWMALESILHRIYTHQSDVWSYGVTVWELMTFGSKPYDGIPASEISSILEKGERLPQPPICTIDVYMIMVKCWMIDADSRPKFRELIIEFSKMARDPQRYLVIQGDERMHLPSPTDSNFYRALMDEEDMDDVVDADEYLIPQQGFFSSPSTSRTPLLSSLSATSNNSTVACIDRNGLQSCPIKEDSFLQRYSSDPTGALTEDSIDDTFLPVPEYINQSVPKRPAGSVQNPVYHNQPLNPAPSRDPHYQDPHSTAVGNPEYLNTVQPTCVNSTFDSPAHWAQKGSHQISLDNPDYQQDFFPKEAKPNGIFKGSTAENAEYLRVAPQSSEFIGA
smiles,measurement,setting,value
Nc1nc(NCc2ccccc2)c2c(n1)[nH]c1ccc(O)cc12,Ki,[1],700 nM
same,Ki,[2]; read-out: Ki,2.76 µM
Nc1nc(NCCc2ccccc2)c2c(n1)[nH]c1ccc(O)cc12,Ki,[1],640 nM
same,Ki,[2]; read-out: Ki,4.47 µM
Nc1nc(NCc2ccc(Cl)cc2)c2c(n1)[nH]c1ccc(O)cc12,inhibition of growth at 10 µM,HOP-92,57%
same,inhibition of growth at 10 µM,NCI-H460,25%
same,inhibition of growth at 10 µM,Hs-578T,33%
same,inhibition of growth at 10 µM,BT-549,24%
same,inhibition of growth at 10 µM,HOP-62,31%
same,Ki,[1],80 nM
same,Ki,[2]; read-out: Ki,3.24 µM
same,inhibition of growth at 10 µM,MDA-MB-468,71%
same,inhibition of growth at 10 µM,MDA-MB-231,65%
COc1ccc(CNc2nc(N)nc3[nH]c4ccc(O)cc4c23)cc1OC,Ki,[1],3680 nM
same,Ki,[2]; read-out: Ki,11.1 µM
Nc1nc(NCc2ccccc2)c2c(n1)[nH]c1cc(Br)c(O)cc12,Ki,[1],370 nM
same,Ki,[2],Not Active
Nc1nc(NCc2cccc(Cl)c2)c2c(n1)[nH]c1ccc(O)cc12,Ki,[1],290 nM
COc1ccc(CNc2nc(N)nc3[nH]c4cc(C)c(O)cc4c23)cc1,Ki,[1],5950 nM
COc1cc2[nH]c3nc(N)nc(NCc4ccccc4)c3c2cc1O,Ki,[1],610 nM
same,Ki,[2]; read-out: Ki,13.4 µM
Cc1ccc(CNc2nc(N)nc3[nH]c4ccc(O)cc4c23)cc1,Ki,[1],90 nM
same,Ki,[2]; read-out: Ki,3.26 µM
Cc1cc2[nH]c3nc(N)nc(NCc4ccc(Cl)cc4)c3c2cc1O,Ki,[1],110 nM
same,Ki,[2],Not Active
Cc1cc2[nH]c3nc(N)nc(NCc4cccc(Cl)c4)c3c2cc1O,Ki,[1],900 nM
COc1cccc(CNc2nc(N)nc3[nH]c4ccc(O)cc4c23)c1,Ki,[1],1260 nM
same,Ki,[2]; read-out: Ki,3.99 µM
C[C@@H](Nc1nc(N)nc2[nH]c3ccc(O)cc3c12)c1ccccc1,Ki,[1],910 nM
same,Ki,[2]; read-out: Ki,1.93 µM
Nc1nc(NCc2ccccc2)c2c(n1)[nH]c1cc(Cl)c(O)cc12,inhibition of growth at 10 µM,HOP-92,19%
same,inhibition of growth at 10 µM,NCI-H460,5%
same,inhibition of growth at 10 µM,Hs-578T,16%
same,inhibition of growth at 10 µM,BT-549,21%
same,inhibition of growth at 10 µM,HOP-62,20%
same,Ki,[1],270 nM
same,Ki,[2],Not Active
same,inhibition of growth at 10 µM,MDA-MB-468,28%
same,inhibition of growth at 10 µM,MDA-MB-231,34%
COc1ccccc1CNc1nc(N)nc2[nH]c3cc(C)c(O)cc3c12,Ki,[1],4030 nM
same,Ki,[2]; read-out: Ki,7.24 µM
Cc1cc2[nH]c3nc(N)nc(NCc4ccccc4)c3c2cc1O,Ki,[1],640 nM
same,Ki,[2]; read-out: Ki,4.83 µM
Cc1ccc(CNc2nc(N)nc3[nH]c4cc(C)c(O)cc4c23)cc1,IC50,[3],> 100 µM
same,IC50,[4],> 100 µM
same,IC50,[5],> 100 µM
same,solubility,[6],Soluble
same,IC50,[7],> 100 µM
same,IC50,[8],> 100 µM
same,IC50,[9],> 100 µM
same,Ki,[1],5670 nM
same,IC50,Wee1-like protein kinase,> 100 µM
same,Ki,[2],Not Active
same,IC50,[10],> 100 µM
same,IC50,[11],> 100 µM
same,IC50,[12],> 100 µM
same,IC50,Myotonin-protein kinase,> 100 µM
same,IC50,[13],> 100 µM
same,IC50,[14],> 100 µM
C[C@H](Nc1nc(N)nc2[nH]c3ccc(O)cc3c12)c1ccccc1,Ki,[1],520 nM
same,Ki,[2]; read-out: Ki,4.15 µM
COc1ccc(CNc2nc(N)nc3[nH]c4ccc(O)cc4c23)cc1,Ki,[1],120 nM
COc1ccccc1CNc1nc(N)nc2[nH]c3ccc(O)cc3c12,inhibition of growth at 10 µM,HOP-92,66%
same,inhibition of growth at 10 µM,NCI-H460,82%
same,inhibition of growth at 10 µM,Hs-578T,41%
same,inhibition of growth at 10 µM,BT-549,37%
same,inhibition of growth at 10 µM,HOP-62,63%
same,Ki,[1],1870 nM
same,Ki,[2]; read-out: Ki,0.85 µM
same,inhibition of growth at 10 µM,MDA-MB-468,55%
same,inhibition of growth at 10 µM,MDA-MB-231,73%
